iPSC survival up – enhancers of single-cell hiPSC survival, primary screen, ATPlite luminescence; 100% = ROCK inhibitor wells, 0% = DMSO; survival enhancement, % at 20 µM; 360,000 tested, 0.044% active; in the data active means survival enhancement above about 18%;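 further: cells exposed to compounds for 16 hours before the ATP read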
MPTP block – mitochondrial permeability transition pore inhibitors, primary screen, biochemical, isolated mouse mitochondria, absorbance; Ca2+ swelling absorbance, 30 min; inhibition, % at 10 µM; 360,000 tested, 1.4% active; AID 602449, 2012;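 active means inhibition of 50% or more, scaled per plate between neutral and stimulator controls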;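 further: 0% = DMSO wells given calcium and 100% = 1 mM EGTA wells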
beta cell repl – inducers of MIN6 beta-cell proliferation, primary screen, ATP luminescence, uHTS; MIN6 cells proliferation, ATPlite luminescence, 48 h; cells starved in 0.2% serum; 100% = growth in 10% serum; proliferation, % at 10 µM; 330,000 tested, 0.29% active;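 active means compounds whose signal lies at least 3.5 SD above the mean of all wells on their plate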;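 further: 0% = DMSO-treated cells in low-serum medium and 100% = 10% serum control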
UBC13 polyUb – UBC13 polyubiquitin chain formation inhibitors, primary screen, biochemical, TR-FRET, uHTS | Ubiquitin-conjugating enzyme E2 N (Homo sapiens), P61088 | 330,000 tested, 0.47% active | inhibition, % at 20 µM | AID 485273, 2010; in the data active means inhibition above about 45%, passing the limit was not always enough; inconclusive means no clear call, values can overlap the other calls
Exocytosis inh – LAMP-1 surface exposure blockers, TALL-104 cells – cell-based, flow cytometry, MLPCN library, primary screen. TALL-104 LAMP-1 surface exposure; cells stimulated with thapsigargin and PMA. inhibition, % at 10 µM. 360,000 tested, 0.66% active;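 active means inhibition above about 55%, limit read from the data; inconclusive means no clear call, values can overlap the other calls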
Apaf-1 inh – inhibitors of human Apaf-1 apoptosome, primary screen, biochemical, DEVD-Rh110 fluorescence, uHTS; reconstituted apoptosome caspase-3 activity; 330,000 tested, 0.71% active; inhibition, % at 20 µM; AID 489030, 2010; Apoptotic protease-activating factor 1 (Homo sapiens), O14727; active means inhibition of at least 40% at 20 µM;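 further: plate controls were DMSO wells for no effect and DEVD-CHO caspase inhibitor wells for full effect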
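System: Apoptosome proteins | Medium: Hepes pH 7.5 with detergent and BSA | Also added: Cytochrome c trigger plus (Z-DEVD)2-Rh110 caspase-3 substrate | Incubation: 30 min compound preincubation, 50 min activation, room temperature | Detection: Rhodamine 110 fluorescence at Ex 480/Em 540 nm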
Apaf-1 inh conf – Apaf-1 inhibitors, single-dose retest, confirmation, biochemical, fluorescence, DEVD-Rh110, 20 µM; shares compounds with Apaf-1 inh; reconstituted apoptosome, caspase-3 DEVD-Rh110 fluorescence; inhibition, % at 20 µM; 1,800 tested, 25% active; AID 504614, 2011;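 active means mean inhibition of at least 40% at 20 µM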;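 further: plate controls were DMSO wells for no effect and DEVD-CHO caspase inhibitor control wells for full effect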
Rh110 quench – Rh110 fluorescence interference by putative Apaf-1 inhibitors, confirmation, artefact control for Apaf-1 inhibitor project, biochemical, 20 µM; 1,800 tested, under 10 active; shares compounds with Apaf-1 inh; quenched caspase reaction; activation (fluorescence interference), % at 20 µM;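 active means signal rise of 40% or more at 20 µM, treated as a fluorescence artifact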
Apaf1 inh interf – fluorescence interference of Apaf-1 inhibitor hits, dose response, artefact control for Apaf-1 inhibitor project. shares compounds with Apaf-1 inh. fluorescence interference counterscreen, Apaf-1 assay format. IC50, µM. 460 tested, under 10 active. AID 588538, 2011; call rule not given here
* marks the source's active call; other numbers are inactive results; ? = inconclusive; · = not tested or not shown; ! = not confirmed by another sample. Rows were chosen to be rich in hits. Some 3% of all compounds tested hit in one or more screens of this group.

SMILES	iPSC survival up	MPTP block	beta cell repl	UBC13 polyUb	Exocytosis inh	Apaf-1 inh	Apaf-1 inh conf	Rh110 quench	others
COc1cc(C(=O)N2CCN(c3cccc(C)c3C)CC2)ccc1OCC(=O)N1CCOCC1	0	0	-1	25	22	51*	39	6
CN(C)C(=O)c1ccc(NC(=O)c2sccc2-c2ccccc2)cc1	0	-1	2	4	-6	45*	31	1
Cc1ccc(/C=C/c2onc(C)c2S(=O)(=O)N2CCC(C(=O)N3CCN(C)CC3)CC2)cc1	0	-2	-8	11	26	45*	15	11
CCOC(=O)C1=C(C)OC2(O)c3ccccc3C(=O)C12O (configuration not stated)	1	4	-1	-37	26	88*	98*	6	Apaf1 inh interf=>100
C(=Nc1cccc2c(N=Cc3ccco3)cccc12)c1ccco1	0	0	-5	-87	103*	92*	28	0
Cc1ccccc1-c1cc2c(nn1)-c1ccccc1C2=O	-5	0	-4	-31	12	97*	61*	-7	Apaf1 inh interf=>100
CCOc1cc(CNc2ccc(N3CCCC3)cc2)cc(Cl)c1OC	-3	2	-5	-19	2	55*	51*	9	Apaf1 inh interf=>100
Clc1cccc(CSc2nnc(-c3ccccn3)n2Cc2ccco2)c1	0	1	-5	-12	37	42*	14	1
COCCNC(=S)Nc1ccc(Cl)c(Cl)c1	1	48	2	-3	-4	-3	·	·
CC(C)(C)C1CCC(OCC(O)CN2CCCC2)CC1 (configuration not stated)	1	1	-5	3	-16	-6	·	·
Cc1cnc(C(=O)OCC(=O)c2ccc(Cl)cc2)cn1	0	-1	-1	-3	-2	0	·	·
O=C(NCCCn1ccnc1)c1noc2c1CCc1ccccc1-2	8	0	1	-2	9	47*	40	2
O=C1CC(N2CCOCC2)=NN1c1ccc([N+](=O)[O-])cc1	1	17	-2	-43	3	94*	15	6
CC(C(=O)NC1CCCCC1)N(Cc1ccccc1)C(=O)c1snc(C(N)=O)c1N (configuration not stated)	0	-1	0	10	-1	11	·	·
CC1=C(CC(=O)c2ccccc2)C(=O)c2ccccc2C1=O	-3	5	-6	-35	-1	45*	40*	8	Apaf1 inh interf=>100
O=S(=O)(N1CCOCC1)N1CCOCC1	0	0	-3	2	-6	-12	·	·
Cc1ccc(SCC(=O)OCC(=O)NCCNC(=O)COC(=O)CSc2ccc(C)c(C)c2)cc1C	0	0	0	11	-1	40*	20	16
CCn1cc(CN2CCC(n3nccc3NC(=O)c3ccc4c(c3)OCO4)CC2)c(C)n1	0	0	4	4	-16	-1	·	·
COc1ccc(S(=O)(=O)Nc2cc(SCC(=O)O)c(O)c3ccccc23)cc1	0	1	-6	-41	-12	85*	41*	5	Apaf1 inh interf=>100
COc1cc2c(cc1OC)-c1cc3ccc4c(c3c[n+]1CC2)OCO4	0	-1	-6	-351	-7	73*	28	-3
CCCc1cc(=O)oc2cc(OCc3cc(OC)c(OC)c(OC)c3)c(Cl)cc12	2	9	0	18	4	17	·	·
O=C(NN=Cc1cc(Br)c(O)c(Br)c1)c1ccccc1NS(=O)(=O)c1cccs1	-1	-2	-5	-4	-4	18	·	·
CCC(C)Sc1cccc(-c2nc3cc(C)ccn3c2NC2CCCCC2)c1 (configuration not stated)	-1	30	-6	28	57*!	41*	15	-16
CC1=NN(c2ccc(C)cc2)C(=O)/C1=C\c1ccc(Br)s1	2	11	-4	-8	-1	89*	18	5
O=C(O)Cn1cc(CN2CCOCC2)c2ccccc21	1	0	0	7	-12	-17	·	·
SMILES	iPSC survival up	MPTP block	beta cell repl	UBC13 polyUb	Exocytosis inh	Apaf-1 inh	Apaf-1 inh conf	Rh110 quench	others
COc1ccc(CNC(=O)C(C)n2ccc3cc(S(=O)(=O)N4CCCCCC4)ccc32)cc1 (configuration not stated)	-1	1	-5	-2	3	5	·	·
O=C1c2ccccc2-c2nnc(-c3ccc(O)cc3)cc21	-2	3	-6	-47	7	91*	11	0
CC1(C)Cc2ccccc2C2=NNC(=O)C2=N1	-2	-1	-4	-53	0	62*	64*	3	Apaf1 inh interf=>100
CCNC(=S)Nc1ccc(Cl)cc1	-1	2	1	2	-1	-5	·	·
COC(=O)c1cc(C)nc2c1C(=O)C(=O)C=C2N1CCOCC1	0	5	-4	-202	-6	99*	100*	4	Apaf1 inh interf=>100
CCc1cc(C(=O)N2CCN(S(=O)(=O)c3ccc(Cl)cc3)CC2)sc1C	0	0	-5	-8	1	25	·	·
NC1(C#Cc2ccc3c(=O)c4ccccc4sc3c2)CCCCC1	-3	12	-6	37	-2	60*	23	1
Cn1c(SCC(=O)NC(=O)NCc2ccccc2)nnc1C(F)(F)F	0	-2	-5	-2	-1	-4	·	·
CC(C)(C)c1ccc(OCCOc2ccc(C(C)(C)C)cc2NC=O)c(NC=O)c1	1	14	-7	-4	43	41*	35	6
CCN1CCN(c2ccc(S(=O)(=O)N3CCCCC3)cc2NC(=O)COc2ccc(Cl)c(C)c2)CC1	-1	0	-7	10	20	45*	11	4
CC(=O)Nc1ccc(S(=O)(=O)Nc2ccc(N3CCOCC3)cc2)cc1	1	-7	-3	0	-1	4	·	·
